Test results from ChEMBL document CHEMBL2424543, “Enantioselective effects of (+)- and (-)-citronellal on animal and plant microtubules” (J Nat Prod, 2013).
Calls of active or inactive are those of the source. The rule behind the calls is not given here.

Legend:
[1] = target: Tubulin beta-6 chain (Arabidopsis thaliana) (UniProt P29514); test: Effect on GFP-tagged tubulin beta6 polymerization in Arabidopsis thaliana (L.) Heynh assessed as growth of leading end at 25 uM after 10 mins by confocal microscopic analysis (reference value: 5.79 +/- 1.15 um/min)
REF52 [2] = test: Induction of microtubule depolymerization in rat REF52 cells at 27.5 to 55 uM after 30 mins by fluorescence assay relative to control; assay type: cell-based
Bos taurus [3] = organism: Bos taurus; test: Inhibition of rhodamine-labeled bovine brain tubulin polymerization assessed as shorter microtubules at 20 uM after 20 mins by fluorescence microscopic analysis relative to control
Procedure, shortened: (§1)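 Purified bovine brain tubulin mixed with rhodamine-tubulin and GTP was polymerized in MRB80 (80 mM PIPES/KOH pH 6.8, 1 mM MgCl2, 1 mM EGTA) plus 6% glycerol, with 20 μM compound or 0.01% DMSO. Incubation was 20 min at 37 °C, stopped with 0.5% glutaraldehyde. MT number and total length were measured by wide-field fluorescence microscopy. Data are average ± SE, compared by Scheffe's test.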

[4] = target: Tubulin beta-6 chain (Arabidopsis thaliana) (UniProt P29514); test: Effect on GFP-tagged tubulin beta6 polymerization in Arabidopsis thaliana (L.) Heynh assessed as growth of lagging end at 25 uM after 10 mins by confocal microscopic analysis (reference value: 3.54 +/- 2.48 um/min)
REF52 [5] = test: Induction of microtubule depolymerization in rat REF52 cells at 6.9 to 13.8 uM after 30 mins by fluorescence assay relative to control; assay type: cell-based
Bos taurus [6] = organism: Bos taurus; test: Inhibition of rhodamine-labeled bovine brain tubulin polymerization assessed as number of microtubules at 20 uM after 20 mins by fluorescence microscopic analysis relative to control; procedure, shortened: as §1
REF52 [7] = test: Effect on actin depolymerization in rat REF52 cells at 27.5 uM after 30 mins by fluorescence assay; assay type: cell-based
Procedure, shortened: (§2)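 HeLa or Ref52 cells were grown in DMEM with 10% fetal calf serum at 37 °C/5% CO2. Compound was dissolved in DMSO and diluted in serum-free DMEM. Cells were permeabilized and fixed in paraformaldehyde/Triton X-100. MTs were immunostained with DM1A plus an Alexa 488 secondary, and actin was stained with Alexa 555-phalloidin. Cells were examined by confocal microscopy.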

[8] = target: Tubulin beta-6 chain (Arabidopsis thaliana) (UniProt P29514); test: Effect on GFP-tagged tubulin beta6 polymerization in Arabidopsis thaliana (L.) Heynh at 25 uM after 10 mins by confocal microscopic analysis
REF52 [9] = test: Induction of microtubule depolymerization in rat REF52 cells at 27.5 uM after 5 to 30 mins by fluorescence assay relative to control; assay type: cell-based
REF52 [10] = test: Induction of microtubule depolymerization in rat REF52 cells at 27.5 uM by fluorescence assay; assay type: cell-based; conditions: TDE = time-dependent effect
Arabidopsis thaliana [11] = test: Effect on GFP-talin-tagged actin organization in Arabidopsis thaliana (L.) Heynh at 25 uM after 10 mins by confocal microscopic analysis
Procedure, shortened: (§3)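 GFP-talin (actin marker) Arabidopsis Columbia seedlings were raised on MS medium with 4 days of dark stratification at 4 °C, then grown at 24 °C under a 16/8 h photoperiod. Cotyledons of 7-day-old seedlings were treated with 25 μM for 10 min. Actin fiber organization and dynamics were followed by confocal time-lapse imaging.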

[12] = target: Tubulin beta-6 chain (Arabidopsis thaliana) (UniProt P29514); test: Effect on GFP-tagged tubulin beta6 polymerization in Arabidopsis thaliana (L.) Heynh assessed as shorten leading end at 25 uM after 10 mins by confocal microscopic analysis (reference value: 15.43 +/- 5.37 um/min)
HeLa [13] = test: Induction of microtubule depolymerization in human HeLa cells at 27.5 uM after 30 mins by fluorescence assay; assay type: cell-based; procedure, shortened: as §2
HeLa [14] = test: Effect on actin depolymerization in human HeLa cells at 27.5 uM after 30 mins by fluorescence assay; assay type: cell-based; procedure, shortened: as §2
Arabidopsis thaliana [15] = test: Effect on GFP-talin-tagged actin dynamics in Arabidopsis thaliana (L.) Heynh at 25 uM after 10 mins by confocal microscopic analysis; procedure, shortened: as §3
REF52 [16] = test: Induction of microtubule depolymerization in rat REF52 cells at 27.5 uM after 30 mins by fluorescence assay; assay type: cell-based
REF52 [17] = test: Induction of microtubule depolymerization in rat REF52 cells after 30 mins by fluorescence assay; assay type: cell-based
[18] = target: Tubulin beta-6 chain (Arabidopsis thaliana) (UniProt P29514); test: Effect on GFP-tagged tubulin beta6 polymerization in Arabidopsis thaliana (L.) Heynh assessed as shorten lagging end at 25 uM after 10 mins by confocal microscopic analysis (reference value: 3.57 +/- 2.33 um/min)
REF52 [19] = test: Induction of microtubule depolymerization in rat REF52 cells at 0.1 uM after 30 mins by fluorescence assay; assay type: cell-based
Procedure, shortened: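 Ref52 cells in serum-free DMEM, treated 30 min. Permeabilized with 3% paraformaldehyde and 0.5% Triton X-100, then fixed in 3% paraformaldehyde plus 1% glutaraldehyde, quenched with borohydride. Stained with anti-tubulin DM1A and Alexa 488 secondary, imaged by confocal microscopy. FiberScore gives total fluorescence associated with fibers. Mean ± standard error, Scheffe's test at p < 0.05.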

REF52 [20] = test: Induction of microtubule depolymerization in rat REF52 cells assessed as […] in ratio of soluble to insoluble tubulin fraction at 0.1 uM after 30 mins by Western blot analysis; assay type: cell-based
Procedure, shortened: (§4)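 Ref52 rat embryonic fibroblasts grown in DMEM with 10% FCS at 37 °C/5% CO2 and dosed for 30 min in serum-free DMEM. Triton X-100 fractionation: 3 min extraction at room temperature in 50 mM MES pH 6.8 with 2.5 mM EGTA, 5 mM MgCl2 and 0.5% Triton. Equal volumes of soluble and insoluble fractions run on SDS-PAGE. Western blot with anti-tubulin DM1A and anti-actin C4, HRP chemiluminescence, band densitometry. Four independent experiments.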

REF52 [21] = test: Effect on actin depolymerization in rat REF52 cells assessed as effect on ratio of soluble to insoluble protein fraction at 0.1 uM after 30 mins by Western blot analysis; assay type: cell-based; procedure, shortened: as §4
Bos taurus [22] = organism: Bos taurus; test: Inhibition of rhodamine-labeled bovine brain tubulin polymerization assessed as number of microtubules at 20 uM after 20 mins by fluorescence microscopic analysis relative to control; values are per cent of control
REF52 [23] = test: Induction of microtubule depolymerization in rat REF52 cells assessed as decrease in fluorescence associated with fibers at 27.5 uM incubated for 5 to 30 mins measured after 30 mins relative to control; assay type: cell-based; set-up: scale not given: the % may be the effect or the level left
Bos taurus [24] = organism: Bos taurus; test: Inhibition of rhodamine-labeled bovine brain tubulin polymerization assessed as shorter microtubules at 20 uM after 20 mins by fluorescence microscopic analysis relative to control; values are per cent of control
REF52 [25] = test: Induction of microtubule depolymerization in rat REF52 cells at 2 uM after 30 mins by fluorescence assay; assay type: cell-based

Sequence of Tubulin beta-6 chain (Arabidopsis thaliana) (P29514 whole entry): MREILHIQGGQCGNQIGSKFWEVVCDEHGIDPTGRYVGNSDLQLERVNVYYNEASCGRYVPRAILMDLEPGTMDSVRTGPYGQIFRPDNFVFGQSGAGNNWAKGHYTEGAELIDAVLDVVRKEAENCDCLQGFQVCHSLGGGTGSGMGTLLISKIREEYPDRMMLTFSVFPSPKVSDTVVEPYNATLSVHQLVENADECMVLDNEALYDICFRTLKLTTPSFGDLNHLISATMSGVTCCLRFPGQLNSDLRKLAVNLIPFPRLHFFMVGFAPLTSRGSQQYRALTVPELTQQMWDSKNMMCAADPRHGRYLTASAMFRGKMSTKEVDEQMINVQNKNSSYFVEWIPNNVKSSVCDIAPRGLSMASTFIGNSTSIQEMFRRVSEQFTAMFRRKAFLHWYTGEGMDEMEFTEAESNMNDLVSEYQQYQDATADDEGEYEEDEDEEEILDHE

Row | SMILES | Activity [1] [um/min] | Activity (REF52 [2]) [%] | Activity [4] [um/min] | Activity (REF52 [7]) | Activity [8] | Activity (REF52 [10]) | Activity (Arabidopsis thaliana [11]) | Activity [12] [um/min] | Activity (HeLa [13]) | Activity (HeLa [14]) | Activity (Arabidopsis thaliana [15]) | Activity (REF52 [16]) | Activity (REF52 [17]) | Activity [18] [um/min] | Activity (REF52 [19]) | other results
1 | CC(C)=CCC[C@H](C)CC=O | 5.94 | 50 | 1.66 | inactive | inactive | tde | inactive | 14.6 | inactive | inactive | inactive | inactive | Dose-dependent effect | 7.48 | – | inhibition (Bos taurus [3]): inactive; Activity (REF52 [5]): inactive; inhibition (Bos taurus [6]): inactive; Activity (REF52 [9]): 60%
2 | COc1cc2c(c(OC)c1OC)-c1ccc(OC)c(=O)cc1[C@@H](NC(C)=O)CC2 | – | – | – | – | – | – | – | – | – | – | – | – | – | – | Active | Activity (REF52 [20]): Active; Activity (REF52 [21]): inactive
3 | CC[C@]1(O)C[C@@H]2CN(CCc3c([nH]c4ccccc34)[C@@](C(=O)OC)(c3cc4c(cc3OC)N(C)[C@H]3[C@@](O)(C(=O)OC)[C@H](OC(C)=O)[C@]5(CC)C=CCN6CC[C@]43[C@@H]65)C2)C1 | – | – | – | – | – | – | – | – | – | – | – | – | – | – | Active | –
4 | CC(C)=CCC[C@@H](C)CC=O | 0 | 20 | 0 | inactive | Active | tde | inactive | 0 | Active | inactive | inactive | Active | Dose-dependent effect | 0 | – | residual activity (Bos taurus [22]): 40%; Activity (REF52 [23]): 20%; residual activity (Bos taurus [24]): 30%
5 | CC(=O)O[C@H]1C(=O)[C@@]2(C)[C@H]([C@H](OC(=O)c3ccccc3)[C@]3(O)C[C@H](OC(=O)[C@H](O)[C@@H](NC(=O)c4ccccc4)c4ccccc4)C(C)=C1C3(C)C)[C@]1(OC(C)=O)CO[C@@H]1C[C@@H]2O | – | – | – | – | – | – | – | – | – | – | – | – | – | – | – | Activity (REF52 [25]): Active
